According to publication PMC6004563 (ACS Medicinal Chemistry Letters, 2018):

Columns and labels:
[1] = target: eIF4E−4E-BP1 protein-protein interaction (Homo sapiens, UniProt P06730); assay: Selectivity: cat-ELCCA of the eIF4E−4E-BP1 protein-protein interaction; type: binding; conditions: compound at 100 µM
[2] = target: Dicer-mediated pre-let-7d maturation (Homo sapiens, UniProt Q9UPY3); assay: Selectivity: Dicer-mediated pre-let-7d maturation; type: biochemical; conditions: compound at 100 µM
[3] = target: T1, pre-let-7d−Lin28 interaction (Mus musculus, UniProt Q8K3Y3); assay: electrophoretic mobility shift assay; type: binding, murine; conditions: pre-let-7d with Lin28, dose response
T1 sequence (Q8K3Y3 2-209): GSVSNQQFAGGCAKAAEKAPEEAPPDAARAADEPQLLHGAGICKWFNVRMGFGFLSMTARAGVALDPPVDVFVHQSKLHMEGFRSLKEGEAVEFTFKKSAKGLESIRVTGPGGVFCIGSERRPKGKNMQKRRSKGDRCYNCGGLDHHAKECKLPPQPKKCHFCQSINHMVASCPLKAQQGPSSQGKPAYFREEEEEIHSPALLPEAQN

[4] = system: biotinylated pre-let-7d; assay: SPR binding to biotinylated pre-let-7d; conditions: 100, 50, 25, 12.5 and 6.25 µM
[5] = target: T2, pre-let-7d–Lin28A interaction (Mus musculus, UniProt Q8K3Y3); assay: cat-ELCCA of the pre-let-7d–Lin28A interaction; type: binding, murine
T2 sequence (Q8K3Y3 2-209): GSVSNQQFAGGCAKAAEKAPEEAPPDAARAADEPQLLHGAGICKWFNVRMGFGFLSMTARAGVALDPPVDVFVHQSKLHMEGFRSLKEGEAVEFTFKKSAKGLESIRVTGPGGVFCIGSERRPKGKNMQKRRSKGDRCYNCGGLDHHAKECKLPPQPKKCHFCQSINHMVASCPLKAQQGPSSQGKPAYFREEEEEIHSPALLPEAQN
In short: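 Murine Lin28A, expressed as an N-terminal HaloTag fusion and biotin-labelled, was immobilised in streptavidin-coated wells. Wells were then incubated with pre-let-7d bearing a 5′-trans-cyclooctene click handle. Bound RNA was detected by click reaction with methyltetrazine-labelled HRP, then HRP substrate, with chemiluminescence as read-out. Washing steps were included.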

[6] = target: T3, HaloTag-mLin28A (biotinylated) (Mus musculus, UniProt Q8K3Y3 1-209); assay: cat-ELCCA
T3 sequence: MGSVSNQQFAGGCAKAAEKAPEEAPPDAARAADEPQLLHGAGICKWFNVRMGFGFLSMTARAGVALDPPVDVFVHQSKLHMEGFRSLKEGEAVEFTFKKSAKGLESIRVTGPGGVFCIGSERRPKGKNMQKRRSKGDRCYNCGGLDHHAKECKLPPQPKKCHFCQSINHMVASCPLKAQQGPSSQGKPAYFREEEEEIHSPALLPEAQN

eIF4E−4E-BP1 protein-protein interaction, sequence (P06730 whole entry): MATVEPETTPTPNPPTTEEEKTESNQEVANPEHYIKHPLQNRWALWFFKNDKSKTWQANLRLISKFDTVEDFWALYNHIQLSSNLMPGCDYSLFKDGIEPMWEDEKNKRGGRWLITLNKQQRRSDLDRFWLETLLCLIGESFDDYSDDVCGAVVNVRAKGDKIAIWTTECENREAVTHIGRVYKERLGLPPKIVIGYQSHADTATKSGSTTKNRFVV
Dicer-mediated pre-let-7d maturation, sequence (Q9UPY3 whole entry): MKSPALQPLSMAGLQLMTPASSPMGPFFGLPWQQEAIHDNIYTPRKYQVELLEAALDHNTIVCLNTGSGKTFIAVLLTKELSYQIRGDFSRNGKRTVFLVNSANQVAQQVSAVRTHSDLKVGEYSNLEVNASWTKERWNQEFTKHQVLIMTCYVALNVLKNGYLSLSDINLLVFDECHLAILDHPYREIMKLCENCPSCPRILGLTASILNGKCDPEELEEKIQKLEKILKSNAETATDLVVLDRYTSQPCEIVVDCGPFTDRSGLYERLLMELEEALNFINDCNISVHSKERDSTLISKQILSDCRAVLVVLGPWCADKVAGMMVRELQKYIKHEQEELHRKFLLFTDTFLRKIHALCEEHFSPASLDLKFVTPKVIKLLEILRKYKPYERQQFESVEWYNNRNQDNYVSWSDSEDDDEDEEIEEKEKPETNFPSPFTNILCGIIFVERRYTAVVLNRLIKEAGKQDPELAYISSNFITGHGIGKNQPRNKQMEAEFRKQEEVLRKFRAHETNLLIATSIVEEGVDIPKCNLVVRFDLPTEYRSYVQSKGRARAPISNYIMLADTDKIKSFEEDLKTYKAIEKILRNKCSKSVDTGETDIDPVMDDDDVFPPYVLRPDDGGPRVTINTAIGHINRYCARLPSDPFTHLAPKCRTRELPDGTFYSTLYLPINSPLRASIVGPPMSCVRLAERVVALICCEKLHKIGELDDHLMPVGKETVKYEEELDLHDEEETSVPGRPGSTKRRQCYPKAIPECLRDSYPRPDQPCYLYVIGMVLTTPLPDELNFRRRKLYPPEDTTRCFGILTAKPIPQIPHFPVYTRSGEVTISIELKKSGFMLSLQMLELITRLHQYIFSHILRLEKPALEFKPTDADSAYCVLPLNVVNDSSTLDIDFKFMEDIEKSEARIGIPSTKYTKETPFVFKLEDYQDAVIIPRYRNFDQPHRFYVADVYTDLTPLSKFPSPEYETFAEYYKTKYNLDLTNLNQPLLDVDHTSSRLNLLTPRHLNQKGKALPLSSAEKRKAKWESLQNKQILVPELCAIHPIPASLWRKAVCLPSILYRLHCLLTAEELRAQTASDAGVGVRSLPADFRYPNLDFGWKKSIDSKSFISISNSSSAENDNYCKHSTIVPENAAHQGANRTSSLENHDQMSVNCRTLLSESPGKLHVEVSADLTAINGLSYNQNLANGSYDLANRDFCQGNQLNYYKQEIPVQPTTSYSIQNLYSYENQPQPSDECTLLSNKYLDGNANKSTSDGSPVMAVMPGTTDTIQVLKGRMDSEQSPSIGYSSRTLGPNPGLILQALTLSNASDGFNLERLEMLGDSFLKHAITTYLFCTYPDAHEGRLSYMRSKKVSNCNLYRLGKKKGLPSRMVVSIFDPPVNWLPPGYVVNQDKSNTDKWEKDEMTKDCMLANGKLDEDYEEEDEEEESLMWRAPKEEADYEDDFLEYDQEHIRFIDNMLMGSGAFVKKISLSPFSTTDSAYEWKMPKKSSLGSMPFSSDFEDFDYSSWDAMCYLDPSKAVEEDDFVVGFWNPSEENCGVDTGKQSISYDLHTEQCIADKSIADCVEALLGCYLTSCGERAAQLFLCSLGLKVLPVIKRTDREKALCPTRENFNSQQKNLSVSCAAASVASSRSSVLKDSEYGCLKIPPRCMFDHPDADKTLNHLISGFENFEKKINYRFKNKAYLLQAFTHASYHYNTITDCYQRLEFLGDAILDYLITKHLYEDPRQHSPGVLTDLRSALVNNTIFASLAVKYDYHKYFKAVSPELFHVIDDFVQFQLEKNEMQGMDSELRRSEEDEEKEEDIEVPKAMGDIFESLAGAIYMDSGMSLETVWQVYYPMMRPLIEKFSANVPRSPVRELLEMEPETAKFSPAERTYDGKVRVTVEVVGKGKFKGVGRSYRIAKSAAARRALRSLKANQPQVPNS

Cc1ccc(S(=O)(=O)Nc2ccc(F)cc2NS(=O)(=O)c2ccc(C)cc2)cc1 [CCG-233094]
inhibition of cat-ELCCA-based PPI assay [1]: insignificant inhibition | inhibition of Dicer-mediated pre-let-7d maturation [2]: insignificant inhibition | activity in EMSA [3]: concentration-responsive activity | binding to pre-let-7d (SPR) [4]: not pre-let-7d

Cc1ccc(S(=O)(=O)Nc2ccc(C)cc2NS(=O)(=O)c2cccc(C(F)(F)F)c2)cc1 [CCG-234459]
inhibition of cat-ELCCA-based PPI assay [1]: insignificant inhibition | inhibition of Dicer-mediated pre-let-7d maturation [2]: insignificant inhibition | activity in EMSA [3]: concentration-responsive activity | binding to pre-let-7d (SPR) [4]: not pre-let-7d

Nc1ccccc1NS(=O)(=O)c1ccccc1 [Compound 3]
activity (inhibition of pre-let-7d–Lin28A) [5]: inactive

O=S(=O)(Nc1cccc(NS(=O)(=O)c2ccccc2)c1)c1ccccc1 [Compound 4, N,N′-(1,3-phenylene)dibenzenesulfonamide]
activity (inhibition of pre-let-7d–Lin28A) [5]: inactive

O=S(=O)(c1ccccc1)N1CCN(S(=O)(=O)c2ccccc2)c2ccccc21 [Compound 5]
activity (inhibition of pre-let-7d–Lin28A) [5]: inactive

O=C(Nc1ccccc1NC(=O)c1ccccc1)c1ccccc1 [Compound 6]
activity (inhibition of pre-let-7d–Lin28A) [5]: inactive

B1: 5'-TCO-pre-let-7d (structured_RNA)
RNA: AGAGGUAGUAGGUUGCAUAGUUUUAGGGCAGGGAUUUUGCCCACAAGGAGGUAACUAUACGACCUGCUGCCUUUCU
modifications: 5'-phosphate pentylamine (N5) linked to TCO-PEG4
Kd [6]: 0.106 µM
